19 compounds from ChEMBL document CHEMBL1944553, “Structure-activity relationships of truncated C2- or C8-substituted adenosine derivatives as dual acting A₂A and A₃ adenosine receptor ligands” (J Med Chem, 2012) can be followed below.

Experiment [1] concerns the target T1, Adenosine receptor A2a (Homo sapiens, UniProt P29274). The experiment in a line: Displacement of [3H]CGS21680 from human adenosine A2A receptor expressed in HEK293 cells at 10 uM after 60 mins by […]. In kind it is cell-based. The essentials:
(§1)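 HEK-293 cells stably expressing human A2AAR. Membranes at 20 µg/tube were incubated with [3H]CGS21680 at 25 °C for 60 min in 50 mM Tris-HCl pH 7.4 with 10 mM MgCl2. Nonspecific binding was defined with 10 µM NECA, and reactions were stopped by GF/B filtration.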

The target of experiment [2] is T2, Adenosine receptor A3 (Homo sapiens) (UniProt P0DMS8).
T2 sequence (whole entry): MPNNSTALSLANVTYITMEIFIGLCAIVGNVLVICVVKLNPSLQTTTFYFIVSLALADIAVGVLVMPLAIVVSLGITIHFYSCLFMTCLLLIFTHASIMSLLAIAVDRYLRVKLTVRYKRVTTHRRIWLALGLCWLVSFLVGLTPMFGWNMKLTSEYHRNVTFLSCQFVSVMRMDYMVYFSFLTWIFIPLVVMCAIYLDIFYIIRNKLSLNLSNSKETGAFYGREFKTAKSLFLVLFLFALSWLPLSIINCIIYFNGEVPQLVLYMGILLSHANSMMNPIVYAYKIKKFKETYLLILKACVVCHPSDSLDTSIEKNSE
Kind of experiment: Partial agonist activity at human recombinant adenosine A3 receptor expressed in CHO cells assessed as inhibition of forskolin-stimulated cAMP production at 10 uM incubated for 30 mins prior to forskolin addition by enzyme immunoassay relative to C1-IB-MECA. In kind it is functional, cell-based. (In general: cAMP levels reflect the balance of adenylyl cyclase and phosphodiesterase activity.)

The target of experiment [3] is T3, Adenosine receptor A1 (Homo sapiens) (UniProt P30542).
T3 sequence (whole entry): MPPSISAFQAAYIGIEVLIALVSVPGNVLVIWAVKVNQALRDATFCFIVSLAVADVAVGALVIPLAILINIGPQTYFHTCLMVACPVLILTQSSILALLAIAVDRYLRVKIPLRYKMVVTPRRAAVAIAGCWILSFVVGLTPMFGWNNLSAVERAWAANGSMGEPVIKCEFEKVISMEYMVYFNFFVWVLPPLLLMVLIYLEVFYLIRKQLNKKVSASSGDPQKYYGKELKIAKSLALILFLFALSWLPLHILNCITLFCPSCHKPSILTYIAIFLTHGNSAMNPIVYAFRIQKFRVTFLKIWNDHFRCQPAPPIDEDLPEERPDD
The experiment in a line: Displacement of [3H]R-PIA from human recombinant adenosine A1 receptor expressed in CHO cells at 10 uM after 60 mins by […]. The format is cell-based. In outline: (§2)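 Membranes (40 µg/tube) from CHO cells stably expressing human A1AR, incubated with 1 nM [3H]R-PIA at 25 °C for 60 min in 50 mM Tris-HCl pH 7.4 with 10 mM MgCl2. Nonspecific binding set with 10 µM NECA. GF/B filtration.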

In the next experiment the target is T4, Adenosine receptor A3 (Homo sapiens, UniProt P0DMS8).
T4 sequence (P0DMS8 whole entry): T2 sequence (whole entry)
The experiment in a line: Displacement of [125I]I-AB-MECA from human adenosine A3 receptor expressed in CHO cells after 60 mins by gamma counting. The format is cell-based. The essentials: (§3)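 hA3AR-CHO membranes (20 µg protein) with 0.5 nM [125I]I-AB-MECA and increasing ligand concentrations in 50 mM Tris-HCl pH 7.4, 10 mM MgCl2, 1 mM EDTA; 25 °C, 60 min. Nonspecific binding: 10 µM NECA. Filtered on GF/B, washed three times with ice-cold buffer, gamma-counted.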
For orientation: In a radioligand displacement assay an active substance lowers the binding of a labelled ligand.

The target in another experiment is T5, Adenosine receptor A1 (Homo sapiens, UniProt P30542).
T5 sequence (P30542 whole entry): T3 sequence (whole entry)
Kind of experiment: Displacement of [3H]R-PIA from human recombinant adenosine A1 receptor expressed in CHO cells after 60 mins by […]. In kind it is cell-based. The essentials:
as §2

For experiment [4], the target named is T6, Adenosine receptor A2b (Homo sapiens) (UniProt P29275).
T6 sequence (whole entry): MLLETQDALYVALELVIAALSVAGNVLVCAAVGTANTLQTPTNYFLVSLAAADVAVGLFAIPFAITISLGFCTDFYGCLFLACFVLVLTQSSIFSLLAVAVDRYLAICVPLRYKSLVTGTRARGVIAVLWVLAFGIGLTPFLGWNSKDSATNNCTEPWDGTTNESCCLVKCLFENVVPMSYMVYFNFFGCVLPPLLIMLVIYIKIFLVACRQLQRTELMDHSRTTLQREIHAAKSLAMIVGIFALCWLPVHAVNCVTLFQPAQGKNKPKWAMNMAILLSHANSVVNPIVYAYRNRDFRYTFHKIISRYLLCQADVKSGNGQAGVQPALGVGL
Kind of experiment: Agonist activity at human recombinant adenosine A2B receptor expressed in CHO cells assessed as induction of cAMP production at 10 uM after 30 mins by immunoassay relative to NECA. In kind it is functional, cell-based.

Experiment [5] deals with T1, Adenosine receptor A2a. The experiment in a line: Displacement of [3H]CGS21680 from human adenosine A2A receptor expressed in HEK293 cells after 60 mins by […]. The format is cell-based. In outline:
as §1

The test system of another experiment is Rattus norvegicus. Kind of experiment: Antiinflammatory activity in Sprague-Dawley rat assessed as reduction in carrageenan-induced paw edema at 20 mg/kg, ip administered 30 mins before carrageenan challenge measured after 4 hrs by plethysmometer analysis. The format is functional. To be noted: route intraperitoneal. On the set-up: scale not given: the % may be the effect or the level left. In outline: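 Male Sprague-Dawley rats (140–160 g, 5 weeks), acclimatized one week. Compound at 20 mg/kg given ip in 5% cremophor/5% ethanol in PBS; vehicle as control. After 30 min, 0.1 mL 1% carrageenan in saline was injected subplantar into the right hind paw, with saline in the left. Paw volume was read by plethysmometer at 0–24 h, 4 h included. Mean ± SD, ANOVA.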
A general note: The carrageenan paw model is a standard test of acute inflammation.

The target of experiment [6] is T1, Adenosine receptor A2a. Kind of experiment: Agonist activity at human recombinant adenosine A2A receptor expressed in CHO cells assessed as induction of cAMP production at 10 uM after 30 mins by enzyme immunoassay relative to NECA. In kind it is functional, cell-based.
Experiment [7] concerns the target T2, Adenosine receptor A3 (Homo sapiens). The experiment in a line: Competitive antagonist activity at human recombinant adenosine A3 receptor expressed in CHO cells assessed as inhibition of C1-IB-MECA-induced cAMP production preincubated for 30 mins prior to forskolin addition by enzyme immunoassay. The format is functional, cell-based.
Experiment [8] addresses T1, Adenosine receptor A2a. The experiment in a line: Agonist activity at human recombinant adenosine A2A receptor expressed in CHO cells assessed as induction of cAMP production after 30 mins by immunoassay. The format is functional, cell-based.
For experiment [9], the target named is T2, Adenosine receptor A3 (Homo sapiens). Kind of experiment: Displacement of [125I]I-AB-MECA from human adenosine A3 receptor expressed in CHO cells at 10 uM after 60 mins by gamma counting. The format is cell-based. The essentials: as §3

T1 sequence (P29274 whole entry): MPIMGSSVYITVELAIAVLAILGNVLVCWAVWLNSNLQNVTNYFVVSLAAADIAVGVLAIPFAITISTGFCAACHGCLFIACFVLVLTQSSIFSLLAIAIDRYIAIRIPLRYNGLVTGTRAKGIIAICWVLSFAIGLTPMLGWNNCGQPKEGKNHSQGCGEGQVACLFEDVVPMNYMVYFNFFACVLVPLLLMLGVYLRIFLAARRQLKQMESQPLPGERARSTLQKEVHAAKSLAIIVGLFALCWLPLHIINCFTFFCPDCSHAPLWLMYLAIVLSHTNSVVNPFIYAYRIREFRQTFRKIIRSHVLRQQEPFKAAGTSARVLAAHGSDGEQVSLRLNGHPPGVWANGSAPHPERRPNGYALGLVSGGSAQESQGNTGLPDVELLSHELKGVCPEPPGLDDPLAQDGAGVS

For the compound `CCCCC#Cc1nc(NCc2cccc(Cl)c2)c2ncn([C@@H]3OC[C@@H](O)[C@H]3O)c2n1`, the inhibition on Adenosine receptor A2a [1] worked out at 42%; in [2], 39.7%; in experiment [3], 9%. The compound further showed a Ki at Adenosine receptor A3 of 0.15 µM.
For `CCCC/C=C/c1nc2c(N)ncnc2n1[C@@H]1OC[C@@H](O)[C@H]1O`, the inhibition on Adenosine receptor A2a [1] was 27.3%; in experiment [2], 19.5%. The figures for the Ki at Adenosine receptor A1 and at Adenosine receptor A3 were 0.5 µM and 0.0942 µM, respectively.
`CCCCC#Cc1nc2c(N)ncnc2n1[C@@H]1SC[C@@H](O)[C@H]1O`: the Activity in [4] amounted to 7%. For the same compound, in experiment [2], the inhibition was 1.7%.
For the compound `CCCCC#Cc1nc(NCc2cccc(I)c2)c2ncn([C@@H]3SC[C@@H](O)[C@H]3O)c2n1`, the inhibition in experiment [2] was determined as 40%; in experiment [3], 15%. The Ki on Adenosine receptor A2a [5] came out at 4.89 µM; at Adenosine receptor A3 it was 0.039 µM.
`CCCC/C=C/c1nc2c(N)ncnc2n1[C@@H]1SC[C@@H](O)[C@H]1O`: the inhibition in experiment [2] was determined as 6.1%.
Take `CCCCC#Cc1nc2c(N)ncnc2n1[C@@H]1OC[C@@H](O)[C@H]1O`: the inhibition worked out at 27.2% on Adenosine receptor A2a [1] and 24.5% in experiment [2]. Further, the Ki on Adenosine receptor A1 turned out to be 0.29 µM; on Adenosine receptor A3, 0.0317 µM.
On to `CCCCC#Cc1nc(N)c2ncn([C@@H]3SC[C@@H](O)[C@H]3O)c2n1`, for which the inhibition in experiment [2] is 2.8%. Besides, the Activity in the experiment with Rattus norvegicus is given as 51.1%.
Consider `CCCCC#Cc1nc(NCc2cccc(I)c2)c2ncn([C@@H]3OC[C@@H](O)[C@H]3O)c2n1`, for which the inhibition on Adenosine receptor A2a [1] is 32%; in experiment [2], 31.5%; in experiment [3] it was 18%. In addition, on Adenosine receptor A3, the Ki turned out to be 0.22 µM.
The like results for `CCCCC#Cc1nc(NCc2cccc(F)c2)c2ncn([C@@H]3OC[C@@H](O)[C@H]3O)c2n1` were, in that order, 25%, 29.5%, 9% and 0.57 µM.
As for `CCCCC#Cc1nc(NCc2cccc(Cl)c2)c2ncn([C@@H]3SC[C@@H](O)[C@H]3O)c2n1`, the inhibition in experiment [2] was 47.2%; in experiment [3], 25%. Besides, the Ki at Adenosine receptor A2a [5] was determined as 3.73 µM; at Adenosine receptor A3 it was 0.024 µM.
`CCCCC#Cc1nc(NCc2cccc(F)c2)c2ncn([C@@H]3SC[C@@H](O)[C@H]3O)c2n1`: the results for the inhibition (on Adenosine receptor A2a [1]; in [2]; in [3]) were 46%, 47.6% and 24%, respectively. The same compound had a Ki at Adenosine receptor A3 of 0.15 µM.
As to `CCCC/C=C/c1nc(N)c2ncn([C@@H]3SC[C@@H](O)[C@H]3O)c2n1`, the Activity in [4] was determined as 3.6%; on Adenosine receptor A2a [6] it was 109%. The antagonist equilibrium constant (Kb) in experiment [7] amounted to 0.0239 µM. Also, the EC50 at Adenosine receptor A2a [8] stood at 0.0206 µM. The inhibition in [2] turned out to be 10.7%.
For `CCCCC#Cc1nc(NCc2cccc(Br)c2)c2ncn([C@@H]3OC[C@@H](O)[C@H]3O)c2n1`, the inhibition at Adenosine receptor A2a [1] amounted to 27%; in experiment [2], 37.2%; in experiment [3], 12%. Moreover, affinity on Adenosine receptor A3 was put at a Ki of 0.067 µM.
With `CCCCCCc1nc2c(N)ncnc2n1[C@@H]1OC[C@@H](O)[C@H]1O`, the inhibition at Adenosine receptor A2a [1] was 5.8%; in experiment [2] it was 12.9%; in experiment [9], 24.7%; in [3], 18.1%.
For the compound `CCCCC#Cc1nc(N)c2ncn([C@@H]3OC[C@@H](O)[C@H]3O)c2n1`, the results for the Activity (in experiment [4]; on Adenosine receptor A2a [6]) were 1.9% and 89.9%, respectively. Moreover, the EC50 at Adenosine receptor A2a [8] stood at 0.0803 µM. For the same compound, the inhibition in experiment [2] is 17.4%. Further, the Ki on Adenosine receptor A1 came to 0.74 µM; on Adenosine receptor A2a [5] it was 0.0632 µM; at Adenosine receptor A3, 0.138 µM.
With `CCCCC#Cc1nc(NCc2cccc(Br)c2)c2ncn([C@@H]3SC[C@@H](O)[C@H]3O)c2n1`, the inhibition in [2] turned out to be 25.2%; in experiment [3] it was 12%. For the same compound, the Ki worked out at 3.91 µM at Adenosine receptor A2a [5] and 0.024 µM at Adenosine receptor A3.
Take `COc1ccc2c(c1)c(CC(=O)O)c(C)n2C(=O)c1ccc(Cl)cc1` [INDOMETHACIN]: in the experiment on Rattus norvegicus, the Activity was 49.7%.
On to `CCCC/C=C/c1nc(N)c2ncn([C@@H]3OC[C@@H](O)[C@H]3O)c2n1`, for which the Activity in experiment [4] worked out at 1.8%; at Adenosine receptor A2a [6], 83%. In addition, the values for the inhibition in experiment [2] and in [3] were 42.6% and 31.9%, respectively. Besides, the Ki at Adenosine receptor A2a [5] was 0.178 µM; at Adenosine receptor A3, 0.218 µM.
In the case of `CCCCCCc1nc(N)c2ncn([C@@H]3OC[C@@H](O)[C@H]3O)c2n1`, the inhibition in [2] stood at 22.3%; in experiment [9], 39%; in [3], 10%. Moreover, the affinity on Adenosine receptor A2a [5], expressed as Ki, was 2.16 µM.

A word on the inhibition: it is the drop in the measured response relative to a control, in per cent. The Ki is the dissociation constant of the complex between target and ligand, obtained from inhibition or displacement. What is called Kb is the equilibrium dissociation constant of an antagonist, usually derived from a functional assay. A word on the EC50: it is the concentration giving half of the maximal effect.
